According to ChEMBL document CHEMBL3352266:
Active and inactive are the calls of the source. The calls are words filed in the database; no cut-off is given here.

How the values were obtained:
Myeloperoxidase = biological target: T1, Myeloperoxidase (Homo sapiens, UniProt P05164); test: Inhibition of myeloperoxidase (unknown origin) assessed as reduction in enzymatic hypochlorous acid production by spectrophotometry based taurine chlorination assay; assay type: single protein
T1 sequence (P05164 whole entry): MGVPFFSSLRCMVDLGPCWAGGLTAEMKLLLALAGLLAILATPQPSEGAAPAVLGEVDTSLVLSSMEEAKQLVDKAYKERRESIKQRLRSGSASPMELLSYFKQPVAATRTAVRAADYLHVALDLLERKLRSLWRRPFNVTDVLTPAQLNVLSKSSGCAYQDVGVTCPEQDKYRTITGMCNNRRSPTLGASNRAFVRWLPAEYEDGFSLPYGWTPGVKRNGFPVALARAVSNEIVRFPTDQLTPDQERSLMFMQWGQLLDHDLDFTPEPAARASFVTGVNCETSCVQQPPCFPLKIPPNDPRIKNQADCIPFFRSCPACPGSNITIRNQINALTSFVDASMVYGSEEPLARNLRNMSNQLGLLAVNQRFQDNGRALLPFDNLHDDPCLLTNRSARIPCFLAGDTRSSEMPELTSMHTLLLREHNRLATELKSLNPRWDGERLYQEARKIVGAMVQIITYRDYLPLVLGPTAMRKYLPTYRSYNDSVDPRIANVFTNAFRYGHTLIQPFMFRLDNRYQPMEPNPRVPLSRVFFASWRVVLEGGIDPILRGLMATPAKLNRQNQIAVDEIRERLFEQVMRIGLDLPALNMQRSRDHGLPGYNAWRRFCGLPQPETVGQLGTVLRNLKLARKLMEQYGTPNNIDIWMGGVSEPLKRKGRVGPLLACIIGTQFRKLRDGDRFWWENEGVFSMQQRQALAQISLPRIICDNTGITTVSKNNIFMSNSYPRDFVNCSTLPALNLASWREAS
Procedure, shortened: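 Started with 40 μM H2O2 and stopped after 5 min with catalase. Developed with an equal volume of 500 uM TMB and 100 μM NaI in 300 mM acetate, pH 5.4. Absorbance read at 650 nm. IC50 given as mean of ≥3 trials ± SD.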

[1] = biological target: T2, Myeloperoxidase (Homo sapiens) (UniProt P05164); test: Inhibition of myeloperoxidase (unknown origin) assessed as reduction in H2O2 consumption by H2O2-specific electrode based assay
T2 sequence (whole entry): T1 sequence (P05164 whole entry)
Procedure, shortened: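 An H2O2-specific electrode sat in a continuously stirred vessel holding 30 μM H2O2, 154 mM NaCl and varied inhibitor concentrations in 10 mM phosphate buffer, pH 7.4. H2O2 concentration was followed in real time to derive IC50.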

## CCCCCCCCn1nc2ccccc2c1OCC
Myeloperoxidase
  IC50: > 10000 nM

## c1c2c(cc3c4n(nc13)CCCS4)OCO2
Myeloperoxidase
  IC50: 140 nM
[1]
  inhibition: Active

## CCCCn1nc2ccccc2c1OC
Myeloperoxidase
  IC50: 910 nM
[1]
  inhibition: Active

## CCCCn1[nH]c2ccccc2c1=O
Myeloperoxidase
  IC50: 792 nM
[1]
  inhibition: Active

## COc1c2cc3c(cc2nn1C(C)C)OCO3
Myeloperoxidase
  IC50: 711 nM
[1]
  inhibition: Active

## O=c1c2ccccc2[nH]n1CCCO
Myeloperoxidase
  IC50: 1950 nM

## C#Cc1ccc(-n2nc3ccccc3c2OC)cc1
Myeloperoxidase
  IC50: 1100 nM

## c1c2c(cc3c4n(nc13)CCCO4)OCO2
Myeloperoxidase
  IC50: 403 nM
[1]
  inhibition: Active

## CC(C)n1c(=O)c2ccccc2n1S(C)(=O)=O
Myeloperoxidase
  IC50: > 10000 nM

## CCCCCCCCn1nc2ccccc2c1OC
Myeloperoxidase
  IC50: > 10000 nM

## O=c1c2ccccc2[nH]n1CCO
Myeloperoxidase
  IC50: 2470 nM

## COc1c2ccccc2nn1C(C)C
Myeloperoxidase
  IC50: 704 nM
[1]
  inhibition: Active

## CC(CCl)n1c(=O)c2ccccc2n1S(C)(=O)=O (configuration not stated)
Myeloperoxidase
  IC50: > 10000 nM

## c1ccc2c3n(nc2c1)CCCS3
Myeloperoxidase
  IC50: 213 nM
[1]
  inhibition: Active

## CCCCCCCCn1[nH]c2ccccc2c1=O
Myeloperoxidase
  IC50: > 10000 nM

## CC1(C)COc2c3ccccc3nn21
Myeloperoxidase
  IC50: 1030 nM

## CC(C)n1[nH]c2ccccc2c1=O
Myeloperoxidase
  IC50: 660 nM
[1]
  inhibition: Active

## CC(C)n1c(=O)c2ccccc2n1CC(=O)N1CCOCC1
Myeloperoxidase
  IC50: > 10000 nM

## CC1COc2c3ccccc3nn21 (configuration not stated)
Myeloperoxidase
  IC50: 900 nM
[1]
  inhibition: Active

## CCOc1c2ccccc2nn1C(C)C
Myeloperoxidase
  IC50: 722 nM
[1]
  inhibition: Active

## COc1c2ccccc2nn1-c1cccc(I)c1
Myeloperoxidase
  IC50: 1660 nM

## COc1c2ccccc2nn1-c1ccc(I)cc1
Myeloperoxidase
  IC50: 2000 nM

## CC(=O)n1c2ccccc2c(=O)n1C(C)C
Myeloperoxidase
  IC50: > 10000 nM

## c1ccc2c3n(nc2c1)CCCO3
Myeloperoxidase
  IC50: 359 nM
[1]
  inhibition: Active

## c1ccc2c(c1)COc1c3ccccc3nn1-2
Myeloperoxidase
  IC50: 4150 nM

## COc1c2ccccc2nn1CCCCCO
Myeloperoxidase
  IC50: 1540 nM

## CC(=O)OCC(C)n1c(=O)c2ccccc2n1C(C)=O (configuration not stated)
Myeloperoxidase
  IC50: > 10000 nM

## CC(=O)OCC(C)n1[nH]c2ccccc2c1=O (configuration not stated)
Myeloperoxidase
  IC50: 2120 nM

## c1ccc2c3n(nc2c1)CCS3
Myeloperoxidase
  IC50: 94 nM
[1]
  inhibition: Active

## COCCOc1c2ccccc2nn1C(C)C
Myeloperoxidase
  IC50: 1400 nM

## COc1c2ccccc2nn1-c1cccc(Cl)c1
Myeloperoxidase
  IC50: 4770 nM

## COc1c2ccccc2nn1CCCCO
Myeloperoxidase
  IC50: 1790 nM

## CCCCn1nc2ccccc2c1OCC
Myeloperoxidase
  IC50: 807 nM
[1]
  inhibition: Active

## CC(CBr)n1c(=O)c2ccccc2n1CC(=O)N1CCOCC1 (configuration not stated)
Myeloperoxidase
  IC50: > 10000 nM

## COCCn1nc2ccccc2c1OC
Myeloperoxidase
  IC50: 1080 nM

## CCCCCn1nc2ccccc2c1OC
Myeloperoxidase
  IC50: 3880 nM

## c1c2c(cc3c4n(nc13)CCS4)OCO2
Myeloperoxidase
  IC50: 87 nM
[1]
  inhibition: Active

## COc1c2ccccc2nn1-c1ccccc1
Myeloperoxidase
  IC50: 2030 nM
